In ChEMBL document CHEMBL5370647 (J Med Chem, 2023):
≈ marks a conversion by molar mass, not a printed value.

Assays:
[1] = system: Mycobacterium tuberculosis; experiment: Antitubercular activity against Mycobacterium tuberculosis H37Rv constitutively expressing GFP assessed as inhibition of bacterial growth at 20 uM incubated for 7 days by fluorescence based analysis; format: functional; settings: 168 h, time 7 day
[2] = system: Mycobacterium tuberculosis; experiment: Antitubercular activity against replicating Mycobacterium tuberculosis H37Rv constitutively expressing GFP assessed as inhibition of bacterial growth under normoxia conditions incubated for 3 weeks by spot assay; format: functional; settings: 504 h
[3] = system: Mycobacterium tuberculosis; experiment: Antitubercular activity against non-replicating Mycobacterium tuberculosis H37Rv constitutively expressing GFP assessed as inhibition of bacterial growth incubated for 7 days under hypoxic condition followed by incubation in aerobic conditions for 1 to 5 days by spot assay; format: functional; settings: time 8-12 day
[4] = system: Mycobacterium tuberculosis; experiment: Antitubercular activity against non-replicating Mycobacterium tuberculosis H37Rv expressing luxCDAB assessed as inhibition of bacterial growth incubated for 7 days under hypoxia conditions followed by incubation in normoxia conditions for 5 days by luminescence based analysis; format: functional; settings: 288 h, time 12 day
[5] = molecular target: T1, TGF-beta receptor type-1 (Homo sapiens, UniProt P36897); experiment: Binding affinity to wild type human partial length TGFBR1 (D179 to M503 residues) expressed in bacterial expression system by KINOMEscan assay
T1 sequence (P36897 whole entry): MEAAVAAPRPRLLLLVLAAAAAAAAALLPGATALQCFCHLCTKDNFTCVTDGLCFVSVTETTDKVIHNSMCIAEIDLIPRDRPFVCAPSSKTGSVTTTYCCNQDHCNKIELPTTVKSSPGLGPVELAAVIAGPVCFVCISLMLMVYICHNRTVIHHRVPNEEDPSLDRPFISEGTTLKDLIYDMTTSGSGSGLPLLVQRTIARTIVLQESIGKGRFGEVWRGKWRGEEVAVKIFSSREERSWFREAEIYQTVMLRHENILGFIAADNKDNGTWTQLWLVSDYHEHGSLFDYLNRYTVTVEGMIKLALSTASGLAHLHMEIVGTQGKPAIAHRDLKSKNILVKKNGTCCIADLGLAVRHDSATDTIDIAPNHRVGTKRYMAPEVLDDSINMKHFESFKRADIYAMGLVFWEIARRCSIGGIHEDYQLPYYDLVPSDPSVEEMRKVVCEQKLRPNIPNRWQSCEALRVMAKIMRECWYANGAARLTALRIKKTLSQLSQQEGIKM

[6] = Metabolic stability of the compound in CD-1 mouse liver microsomes assessed as parent compound remaining at 5 uM preincubated for 5 mins followed by NADPH addition and measured after 30 mins by LC-TOF/MS analysis; format: ADME, Microsome; settings: time 35 min, read-out: Stability
Summary of the method: (§1)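 Mouse liver microsomes incubated with compound in the presence of NADPH. Read-out is % parent compound remaining after 30 min.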

[7] = Metabolic stability of the compound in CD-1 mouse liver microsomes at 5 uM by LC-TOF/MS analysis; format: ADME, Microsome; summary of the method: as §1
[8] = AUC(last) in CD-1 mouse at 10 mg/kg, po by LC/MS/MS analysis; format: ADME, organism-based; design: dose 10 mg/kg, route po; settings: in vivo
Summary of the method: (§2)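 CD1 mice dosed orally at 10 mg/kg (snapshot PK study). Plasma levels followed over 5 h by LC/MS/MS. T1/2, Cmax and AUC_last derived from the plasma profile.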

[9] = Half life in CD-1 mouse at 10 mg/kg, po by LC/MS/MS analysis; format: ADME, organism-based; settings: in vivo; summary of the method: as §2
[10] = Cmax in CD-1 mouse at 10 mg/kg, po by LC/MS/MS analysis; format: ADME, organism-based; design: dose 10 mg/kg, route po; settings: in vivo; summary of the method: as §2

Compound	MIC50 [4] [µM]	MIC90 [4] [µM]	remaining at 0.5 h, 5 µM [6] [%]	Stability [7]	also measured
Cc1cccc(-c2nc(Nc3ccncc3)c3ccccc3n2)n1	< 0.3	0.3 (≈ 0.094 µg/mL)	14	Stable	inhibition at 20 µM [1]: > 90%; MIC50 [2]: 16 µM (≈ 5.01 µg/mL); MIC90 [2]: 20 µM (≈ 6.27 µg/mL); MIC90 [3]: 1 µM (≈ 0.313 µg/mL); Kd [5]: 0.01 µM; AUClast [8]: 0.075 µg·h/mL; t1/2 [9]: 1.8 h; Cmax [10]: 0.06 µg/mL
Cc1cccc(-c2nc(Nc3ccc4c(c3)OCO4)c3ccccc3n2)n1	< 0.3	1.3 (≈ 0.463 µg/mL)	30	Stable	AUClast [8]: 0.25 µg·h/mL; t1/2 [9]: 3.4 h; Cmax [10]: 0.075 µg/mL
COc1cccc(-c2nc(Nc3ccncc3)c3ccccc3n2)n1	5 (≈ 1.65 µg/mL)	> 10	–	–	–
c1ccc(-c2nc(Nc3ccncc3)c3ccccc3n2)nc1	1 (≈ 0.299 µg/mL)	2.5 (≈ 0.748 µg/mL)	20	Stable	–
Cn1cncc1-c1cc2c(Nc3ccc(OCc4ccccc4)cc3)ncnc2cn1	–	–	–	–	inhibition at 20 µM [1]: > 90%; MIC50 [2]: 5 µM (≈ 2.04 µg/mL); MIC90 [2]: > 20 µM
Cc1cccc(-c2nc(Nc3ccc4c(c3)ncn4C)c3ccccc3n2)n1	1.3 (≈ 0.476 µg/mL)	5 (≈ 1.83 µg/mL)	–	–	Kd [5]: > 10 µM
Cc1cccc(-c2nc(Nc3ccc4ncoc4c3)c3ccccc3n2)n1	0.3 (≈ 0.106 µg/mL)	5 (≈ 1.77 µg/mL)	–	–	–
FC(F)(F)c1cccc(-c2nc(Nc3ccncc3)c3ccccc3n2)n1	1 (≈ 0.367 µg/mL)	5 (≈ 1.84 µg/mL)	29	Stable	–
Nc1nc(-c2ccccn2)c(-c2ccnc3ccccc23)s1	–	–	–	–	inhibition at 20 µM [1]: > 90%; MIC50 [2]: 13 µM (≈ 3.96 µg/mL); MIC90 [2]: 20 µM (≈ 6.09 µg/mL); MIC90 [3]: > 20 µM
Cc1cccc(-c2nc(Nc3ccc4[nH]ncc4c3)c3ccccc3n2)n1	< 0.3	5 (≈ 1.76 µg/mL)	9	Stable	–
Cc1cccc(-c2nc(Nc3ccncc3)c3cc(O)ccc3n2)n1	1 (≈ 0.329 µg/mL)	2.5 (≈ 0.823 µg/mL)	20	Stable	–
COc1cncc(-c2nc(Nc3ccncc3)c3ccccc3n2)n1	5 (≈ 1.65 µg/mL)	> 10	–	–	–
COc1ccc2nc(-c3cccc(C)n3)nc(Nc3ccncc3)c2c1	< 1	< 1	23	Stable	–
CN1CCN(Cc2cccc(-c3ccc4c(Nc5ccc(Oc6ccccc6)cc5)ccnc4c3)c2)CC1	–	–	–	–	inhibition at 20 µM [1]: > 90%; MIC90 [2]: 11 µM (≈ 5.51 µg/mL); MIC90 [3]: 6 µM (≈ 3 µg/mL)
Cc1cccc(-c2nc(Nc3ccc4ncccc4c3)c3ccccc3n2)n1	0.3 (≈ 0.109 µg/mL)	5 (≈ 1.82 µg/mL)	–	–	–
Clc1cccc(-c2nc(Nc3ccncc3)c3ccccc3n2)c1	> 10	> 10	–	–	–
Cc1cccc(-c2nc(Nc3ccc4occc4c3)c3ccccc3n2)n1	< 0.3	1.3 (≈ 0.458 µg/mL)	–	–	Kd [5]: > 10 µM
Cc1ccc(NC(=O)c2ccnc(N3CCN(C)CC3)c2)cc1-c1ccc(C(=O)NCC2CC2)cc1	–	–	–	–	inhibition at 20 µM [1]: > 90%; MIC50 [2]: 4 µM (≈ 1.93 µg/mL); MIC90 [2]: 6 µM (≈ 2.9 µg/mL)
c1ccc2c(Nc3ccncc3)nc(-c3cnccn3)nc2c1	1 (≈ 0.3 µg/mL)	> 10	–	–	–
Cc1cccc(-c2nc(Nc3ccc4c(cnn4C)c3)c3ccccc3n2)n1	< 0.3	1.3 (≈ 0.476 µg/mL)	9	Stable	–
Cc1cccc(-c2nc(Nc3ccc4nn(C)nc4c3)c3ccccc3n2)n1	< 0.3	0.3 (≈ 0.11 µg/mL)	30	Stable	Kd [5]: > 10 µM; AUClast [8]: 0.44 µg·h/mL; t1/2 [9]: 4.6 h; Cmax [10]: 0.15 µg/mL
Cc1cccc(-c2nc(Nc3ccc4nn(C)cc4c3)c3ccccc3n2)n1	< 0.3	1.3 (≈ 0.476 µg/mL)	–	–	–
Cc1cccc(-c2cc3ccccc3c(Nc3ccncc3)n2)n1	1 (≈ 0.312 µg/mL)	> 10	–	–	–
Cc1cccc(-c2nc(C)cc(Nc3ccncc3)n2)n1	< 1	> 10	–	–	–
Cc1cccc(-c2nc(Oc3ccc4scnc4c3)c3ccccc3n2)n1	< 0.3	0.3 (≈ 0.111 µg/mL)	–	–	Kd [5]: > 10 µM
Cc1cccc(-c2nc(Nc3ccc4nc(C)sc4c3)c3ccccc3n2)n1	< 0.3	0.3 (≈ 0.115 µg/mL)	18	Stable	Kd [5]: > 10 µM
CO[C@H]1/C=C/O[C@@]2(C)Oc3c(C)c(O)c4c(O)c(c(/C=N/N5CCN(C)CC5)c(O)c4c3C2=O)NC(=O)/C(C)=C\C=C\[C@H](C)[C@H](O)[C@@H](C)[C@@H](O)[C@@H](C)[C@H](OC(C)=O)[C@@H]1C [RIFAMPIN]	–	–	–	–	MIC90 [3]: 0.4 µM (≈ 0.329 µg/mL)
